Experimental data reported in ChEMBL document CHEMBL1144721, “Bioactive triterpene saponins from the roots of Phytolacca americana” (J Nat Prod, 2008).
pIC50: −log10 of the molar value.

Columns and labels:
[1] = target: T1, ATP-dependent translocase ABCB1 (Homo sapiens, UniProt P08183); assay: Inhibition of P-glycoprotein-mediated multidrug resistance in human 2780AD cells assessed as calcein accumulation at 0.25 ug/mL relative to control; format: cell-based; set-up: scale not given: the % may be the effect or the level left; conditions: a2780 adr
How it was run: (§1)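 Multidrug-resistant human ovarian cancer 2780AD cells exposed to compound at 0.25, 2.5 or 25 μg/mL. Intracellular calcein accumulation measured and expressed as the amount relative to an untreated control (% of control).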

[2] = target: T1, ATP-dependent translocase ABCB1; assay: Inhibition of P-glycoprotein-mediated multidrug resistance in human 2780AD cells assessed as calcein accumulation at 2.5 ug/mL relative to control; format: cell-based; set-up: scale not given: the % may be the effect or the level left; conditions: a2780 adr; how it was run: as §1
[3] = target: T1, ATP-dependent translocase ABCB1; assay: Inhibition of P-glycoprotein-mediated multidrug resistance in human 2780AD cells assessed as calcein accumulation at 25 ug/mL relative to control; format: cell-based; set-up: scale not given: the % may be the effect or the level left; conditions: a2780 adr; how it was run: as §1
WI-38 = assay: Cytotoxicity against human WI38 cells; format: functional, cell-based
How it was run: (§2)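 IC50 values are the mean of duplicate determinations.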

WI-38 VA13 = assay: Cytotoxicity against human VA13 cells; format: functional, cell-based; how it was run: as §2
HepG2 = assay: Cytotoxicity against human HepG2 cells; format: functional, cell-based; how it was run: as §2
A549 [4] = assay: Cell viability of human A549 cells after 24 hrs by MTT assay; format: functional
How it was run: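 A549 cells incubated with serial dilutions of compound for 24 h. Viability (%) measured by MTT assay and used to derive IC50. Triplicate cultures.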

A549 [5] = assay: Antiinflammatory activity against human A549 cells assessed as inhibition of IL-1-alpha-induced ICAM1 expression after 6 hrs

T1 sequence (P08183 whole entry): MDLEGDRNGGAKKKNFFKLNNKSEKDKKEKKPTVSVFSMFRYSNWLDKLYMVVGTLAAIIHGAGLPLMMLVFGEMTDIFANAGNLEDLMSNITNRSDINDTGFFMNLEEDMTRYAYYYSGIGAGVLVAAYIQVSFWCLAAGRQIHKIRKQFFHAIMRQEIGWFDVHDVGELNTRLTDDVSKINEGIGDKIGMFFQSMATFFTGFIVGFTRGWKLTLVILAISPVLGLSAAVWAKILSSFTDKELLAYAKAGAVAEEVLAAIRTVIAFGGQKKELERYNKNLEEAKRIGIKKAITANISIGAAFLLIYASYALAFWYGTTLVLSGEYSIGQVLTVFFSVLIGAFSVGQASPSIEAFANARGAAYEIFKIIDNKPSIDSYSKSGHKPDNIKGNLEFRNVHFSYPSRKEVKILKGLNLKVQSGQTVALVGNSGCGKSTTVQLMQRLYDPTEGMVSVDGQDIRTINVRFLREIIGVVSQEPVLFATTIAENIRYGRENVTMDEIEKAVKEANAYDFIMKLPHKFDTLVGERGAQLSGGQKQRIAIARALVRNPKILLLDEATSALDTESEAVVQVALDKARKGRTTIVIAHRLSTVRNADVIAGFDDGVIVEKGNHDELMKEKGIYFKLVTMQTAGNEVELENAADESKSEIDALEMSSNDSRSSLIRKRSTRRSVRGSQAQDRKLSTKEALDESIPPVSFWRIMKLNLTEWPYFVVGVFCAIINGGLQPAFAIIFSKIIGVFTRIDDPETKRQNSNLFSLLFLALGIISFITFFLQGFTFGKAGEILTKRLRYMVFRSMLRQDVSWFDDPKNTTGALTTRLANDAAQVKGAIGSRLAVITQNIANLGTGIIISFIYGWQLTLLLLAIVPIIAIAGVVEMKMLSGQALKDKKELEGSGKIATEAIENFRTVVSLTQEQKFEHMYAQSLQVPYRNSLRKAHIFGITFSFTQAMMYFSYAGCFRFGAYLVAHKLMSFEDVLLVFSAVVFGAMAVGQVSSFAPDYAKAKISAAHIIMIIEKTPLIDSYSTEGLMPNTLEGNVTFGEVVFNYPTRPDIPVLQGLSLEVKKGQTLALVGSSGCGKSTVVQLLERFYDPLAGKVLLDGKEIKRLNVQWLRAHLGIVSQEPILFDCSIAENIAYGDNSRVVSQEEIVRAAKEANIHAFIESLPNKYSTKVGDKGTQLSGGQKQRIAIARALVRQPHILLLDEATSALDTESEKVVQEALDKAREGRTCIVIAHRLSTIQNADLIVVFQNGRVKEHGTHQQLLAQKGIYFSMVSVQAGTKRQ

| Activity [1] | Activity [2] | Activity [3] | SMILES | pIC50 (WI-38) | pIC50 (WI-38 VA13) | pIC50 (HepG2) | Activity (A549 [4]) | Activity (A549 [5]) |
| --- | --- | --- | --- | --- | --- | --- | --- | --- |
| 141% | 132% | 143% | COC(=O)[C@@]1(C)CC[C@]2(C(=O)O[C@@H]3O[C@H](CO)[C@@H](O)[C@H](O)[C@H]3O)CC[C@]3(C)C(=CC[C@@H]4[C@@]5(C)C[C@H](O)[C@H](O[C@@H]6OC[C@@H](O)[C@H](O)[C@H]6O)[C@@](C)(CO)[C@@H]5CC[C@]43C)[C@@H]2C1 | < 3.92 | 4.02 | < 3.92 | >121 µM | >121 µM |
| 124% | 129% | 123% | COC(=O)[C@@]1(C)CC[C@]2(C(=O)O[C@@H]3O[C@H](CO)[C@@H](O)[C@H](O)[C@H]3O)CC[C@]3(C)C(=CC[C@@H]4[C@@]5(C)C[C@H](O)[C@H](O[C@@H]6OC[C@@H](OC7O[C@H](CO)[C@@H](O)[C@H](O)[C@H]7O)[C@H](O)[C@H]6O)[C@@](C)(CO)[C@@H]5CC[C@]43C)[C@@H]2C1 (stereo partly specified) | < 4.00 | < 4.00 | < 4.00 | >1012 µM | >320 µM |
| 98% | 115% | 120% | COC(=O)[C@@]1(C)CC[C@]2(C(=O)O[C@@H]3O[C@H](CO)[C@@H](O)[C@H](O)[C@H]3O)CC[C@]3(C)C(=CC[C@@H]4[C@@]5(C)CC(=O)[C@H](O[C@@H]6OC[C@@H](O[C@@H]7O[C@H](CO)[C@@H](O)[C@H](O)[C@H]7O)[C@H](O)[C@H]6O)[C@@](C)(CO)[C@@H]5CC[C@]43C)[C@@H]2C1 | < 4.00 | < 4.00 | < 4.00 | >101 µM | >101 µM |
| 124% | 101% | 126% | COC(=O)[C@@]1(C)CC[C@]2(C(=O)O[C@@H]3O[C@H](CO)[C@@H](O)[C@H](O)[C@H]3O)CC[C@]3(C)C(=CC[C@@H]4[C@@]5(C)CC[C@H](O[C@@H]6OC[C@@H](OC7O[C@H](CO)[C@@H](O)[C@H](O)[C@H]7O)[C@H](O)[C@H]6O)[C@@](C)(CO)[C@@H]5CC[C@]43C)[C@@H]2C1 (stereo partly specified) | < 3.99 | < 3.99 | < 3.99 | >103 µM | >103 µM |
| 111% | 104% | 119% | COC(=O)[C@@]1(C)CC[C@]2(C(=O)O)CC[C@]3(C)C(=CC[C@@H]4[C@@]5(C)C[C@H](O)[C@H](O[C@@H]6OC[C@@H](OC7O[C@H](CO)[C@@H](O)[C@H](O)[C@H]7O)[C@H](O)[C@H]6O)[C@@](C)(CO)[C@@H]5CC[C@]43C)[C@@H]2C1 (stereo partly specified) | 5.15 | 3.93 | 3.99 | 661 µM | >383 µM |
| 118% | 123% | 135% | COC(=O)[C@@]1(C)CC[C@]2(C(=O)O)CC[C@]3(C)C(=C[C@@H](OC)[C@@H]4[C@@]5(C)C[C@H](O)[C@H](O[C@@H]6OC[C@@H](O[C@@H]7O[C@H](CO)[C@@H](O)[C@H](O)[C@H]7O)[C@H](O)[C@H]6O)[C@@](C)(CO)[C@@H]5CC[C@]43C)[C@@H]2C1 | < 3.93 | < 3.93 | < 3.93 | >118 µM | >118 µM |
| 128% | 117% | 123% | COC(=O)[C@@]1(C)CC[C@]2(C(=O)O)CC[C@]3(C)C(=CC[C@@H]4[C@@]5(C)C[C@H](O)[C@H](O[C@@H]6OC[C@@H](O)[C@H](O)[C@H]6O)[C@@](C)(CO)[C@@H]5CC[C@]43C)[C@@H]2C1 [PHYTOLACCOSIDE B] | 4.44 | 4.16 | 4.13 | 265 µM | 253 µM |

More lines, now with the values behind:

| SMILES | Activity [1] | Activity [2] | Activity [3] | pIC50 (WI-38) | pIC50 (WI-38 VA13) | pIC50 (HepG2) | Activity (A549 [4]) | Activity (A549 [5]) |
| --- | --- | --- | --- | --- | --- | --- | --- | --- |
| COC(=O)[C@@]1(C)CC[C@]2(C(=O)O[C@@H]3O[C@H](CO)[C@@H](O)[C@H](O)[C@H]3O)CC[C@]3(C)C(=C[C@@H](O)[C@@H]4[C@@]5(C)C[C@H](O)[C@H](O[C@@H]6OC[C@@H](O[C@@H]7O[C@H](CO)[C@@H](O)[C@H](O)[C@H]7O)[C@H](O)[C@H]6O)[C@@](C)(CO)[C@@H]5CC[C@]43C)[C@@H]2C1 | 121% | 119% | 124% | < 4.00 | 4.03 | < 4.00 | >100 µM | >100 µM |
| COC(=O)[C@@]1(C)CC[C@]2(C(=O)O[C@@H]3O[C@H](CO)[C@@H](O)[C@H](O)[C@H]3O)CC[C@]3(C)C(=C[C@@H](OC)[C@@H]4[C@@]5(C)C[C@H](O)[C@H](O[C@@H]6OC[C@@H](O[C@@H]7O[C@H](CO)[C@@H](O)[C@H](O)[C@H]7O)[C@H](O)[C@H]6O)[C@@](C)(CO)[C@@H]5CC[C@]43C)[C@@H]2C1 | 105% | 100% | 108% | < 4.01 | < 4.01 | < 4.01 | >98.2 µM | >98.2 µM |
| COC(=O)[C@@]1(C)CC[C@]2(C(=O)O[C@@H]3O[C@H](CO)[C@@H](O)[C@H](O)[C@H]3O)CC[C@]3(C)C(=CC[C@@H]4[C@@]5(C)CC[C@H](O[C@@H]6OC[C@@H](O)[C@H](O[C@@H]7OC[C@@H](O)[C@H](O)[C@H]7O[C@@H]7O[C@H](CO)[C@@H](O)[C@H](O)[C@H]7O[C@@H]7O[C@@H](C)[C@H](O)[C@@H](O)[C@H]7O)[C@H]6O)[C@@](C)(CO)[C@@H]5CC[C@]43C)[C@@H]2C1 | 93% | 68% | 94% | < 4.05 | < 4.05 | < 4.05 | >89 µM | >89 µM |
| COC(=O)[C@@]1(C)CC[C@]2(C(=O)O[C@@H]3O[C@H](CO)[C@@H](O)[C@H](O)[C@H]3O)CC[C@]3(C)C(=CC(=O)[C@@H]4[C@@]5(C)C[C@H](O)[C@H](O[C@@H]6OC[C@@H](OC7O[C@H](CO)[C@@H](O)[C@H](O)[C@H]7O)[C@H](O)[C@H]6O)[C@@](C)(CO)[C@@H]5CC[C@]43C)[C@@H]2C1 (stereo partly specified) | 119% | 135% | 155% | < 4.01 | < 4.01 | 4.01 | >98.8 µM | >98.8 µM |
| COC(=O)[C@@]1(C)CC[C@]2(C(=O)O[C@@H]3O[C@H](CO)[C@@H](O)[C@H](O)[C@H]3O)CC[C@]3(C)C(=CC[C@@H]4[C@@]5(C)CC[C@H](O[C@@H]6OC[C@@H](O[C@@H]7O[C@H](CO)[C@@H](O)[C@H](O)[C@H]7O)[C@H](O)[C@H]6O[C@@H]6O[C@H](CO)[C@@H](O)[C@H](O)[C@H]6O)[C@@](C)(CO)[C@@H]5CC[C@]43C)[C@@H]2C1 | 126% | 106% | 123% | < 4.05 | < 4.05 | < 4.05 | >88.2 µM | >88.2 µM |
